According to ChEMBL document CHEMBL1134499, “Structure-activity relationships of 1,4-dihydro-(1H,4H)-quinoxaline-2,3-diones as N-methyl-D-aspartate (glycine site) receptor antagonists. 1. Heterocyclic substituted 5-alkyl derivatives” (J Med Chem, 2001):
Converted amounts (≈) assume the structure as drawn.

What was measured:
Glutamate NMDA receptor = assay: Binding affinity at glycine binding site of NMDA receptor in rat cortical membranes by [3H]L-689,560 displacement.; assay type: cell membranes, Membrane
Mus musculus [1] = assay: Ability to prevent NMDA-induced hyperlocomotion in the mouse following iv administration of 20 mg/kg dose; 6/9; assay type: functional
Method in brief: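 CD1 mice (25-30 g) received NMDA 300 mg/kg sc. Test compound was given iv via a tail vein 15 min before NMDA, dissolved in buffered saline (pH 7-9) or 0.1 M aqueous D-arginine; saline-dosed controls; usually 9-10 mice per dose. Time to onset and duration of hyperlocomotion recorded up to 15 min. Score = number of animals reaching 15 min post-NMDA.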

Rattus norvegicus = organism: Rattus norvegicus; assay: Inhibition of NMDA-induced depolarizations in rat cortical wedges.; assay type: functional
[2] = Solubility in water at pH 4-5; assay type: physicochemical
Mus musculus [3] = assay: Ability to prevent NMDA-induced hyperlocomotion in the mouse following iv administration of 20 mg/kg dose; 0/6; assay type: functional
[4] = Solubility in 0.1 m aqueous D-arginine at pH 9; assay type: physicochemical
Mus musculus [5] = assay: Ability to prevent NMDA-induced hyperlocomotion in the mouse following iv administration of 20 mg/kg dose; 0/9; assay type: functional
[6] = Solubility in 0.1 M aqueous D-arginine at pH 9
Mus musculus [7] = assay: Ability to prevent NMDA-induced hyperlocomotion in the mouse following iv administration of 10 mg/kg dose; 5/10; assay type: functional
Mus musculus [8] = assay: Ability to prevent NMDA-induced hyperlocomotion in the mouse following iv administration of 30 mg/kg dose; 10/10; assay type: functional
Mus musculus [9] = assay: Ability to prevent NMDA-induced hyperlocomotion in the mouse following iv administration of 20 mg/kg dose; 1/9; assay type: functional
Mus musculus [10] = assay: Ability to prevent NMDA-induced hyperlocomotion in the mouse following iv administration of 3 mg/kg dose; 3/10; assay type: functional
Mus musculus [11] = assay: Ability to prevent NMDA-induced hyperlocomotion in the mouse following iv administration of 15 mg/kg dose; 3/10; assay type: functional
Mus musculus [12] = assay: Ability to prevent NMDA-induced hyperlocomotion in the mouse following iv administration of 3 mg/kg dose; 0/9; assay type: functional
Mus musculus [13] = assay: Ability to prevent NMDA-induced hyperlocomotion in the mouse following iv administration of 10 mg/kg dose; 2/9; assay type: functional
Mus musculus [14] = assay: Ability to prevent NMDA-induced hyperlocomotion in the mouse following iv administration of 30 mg/kg dose; 5/9; assay type: functional

SMILES | IC50 (Glutamate NMDA receptor) [nM] | EC50 (Rattus norvegicus) [nM] | further results
Cc1ncnn1Cc1c(Cl)c(Cl)cc2nc(O)c(O)nc12 | 190 | – | –
CCCn1cnc(Cc2c(Cl)c(Cl)cc3nc(O)c(O)nc23)c1 | 4.4 | 350 | No. protected/ No.dosed (Mus musculus [1]): 6; solubility [2]: > 10000 µg/mL
Cc1nccn1Cc1c(Cl)c(Cl)cc2nc(O)c(O)nc12 | 109 | – | –
Oc1nc2cc(Cl)c(Cl)cc2nc1O [2,3-DIHYDROXY-6,7-DICHLOROQUINOXALINE] | 2000 | – | –
Cn1nnc(Cc2c(Cl)c(Cl)cc3nc(O)c(O)nc23)n1 | 78 | – | –
C[C@@H]1CN(O)C(=O)[C@@H]1N | 1200 | 16000 | No. protected/ No.dosed (Mus musculus [7]): 5; No. protected/ No.dosed (Mus musculus [8]): 10
Oc1nc2cc(Cl)c(Cl)c(Cc3ccccn3)c2nc1O | 30 | 4100 | solubility [2]: < 1000 µg/mL
Oc1nc2cc(Cl)c(Cl)c(Cn3cnnc3)c2nc1O | 81 | 1090 | –

Continued by falling IC50 (Glutamate NMDA receptor), values first:

IC50 (Glutamate NMDA receptor) [nM] | EC50 (Rattus norvegicus) [nM] | SMILES | further results
25 | – | Oc1nc2cc(Cl)c(Cl)c(Cn3cncn3)c2nc1O | solubility [6]: < 10 µg/mL
24 | 640 | Cc1ncn(Cc2c(Cl)c(Cl)cc3nc(O)c(O)nc23)n1 | –
23 | 1300 | Oc1nc2cc(Cl)c(Cl)c(Cn3ccnc3)c2nc1O | –
7.6 | 88 | CN1CCN(Cc2cn(Cc3c(Cl)c(Cl)cc4nc(O)c(O)nc34)nn2)CC1 | No. protected/ No.dosed (Mus musculus [9]): 1; solubility [2]: > 10000 µg/mL
6 | 150 | CCN(CC)Cc1cn(Cc2c(Cl)c(Cl)cc3nc(O)c(O)nc23)nn1 | No. protected/ No.dosed (Mus musculus [5]): 0
5 | – | Oc1nc2cc(Cl)c(Cl)c(Cn3cccn3)c2nc1O | solubility [6]: < 10 µg/mL
4 | 420 | CCC(c1c(Cl)c(Cl)cc2nc(O)c(O)nc12)n1cncn1 (stereo unspecified) | solubility [4]: ~1000 µg/mL (≈ 2940 µM)
3.1 | 90 | CCC(c1c(Cl)c(Cl)cc2nc(O)c(O)nc12)n1ccnc1 (stereo unspecified) | No. protected/ No.dosed (Mus musculus [5]): 0
2.6 | 90 | CCC(c1c(Cl)c(Cl)cc2nc(O)c(O)nc12)n1cnnc1 (stereo unspecified) | No. protected/ No.dosed (Mus musculus [12]): 0; No. protected/ No.dosed (Mus musculus [1]): 6; No. protected/ No.dosed (Mus musculus [13]): 2; No. protected/ No.dosed (Mus musculus [14]): 5; solubility [4]: > 5000 µg/mL
1.4 | 1100 | O=c1[nH]c2cc(Cl)c(Cl)c([N+](=O)[O-])c2[nH]c1=O [LICOSTINEL] | No. protected/ No.dosed (Mus musculus [10]): 3; No. protected/ No.dosed (Mus musculus [11]): 3; No. protected/ No.dosed (Mus musculus [7]): 5
1 | 350 | Oc1nc2cc(Cl)c(Cl)c(Cn3ccnn3)c2nc1O | –
0.75 | 290 | CCC(c1c(Cl)c(Cl)cc2nc(O)c(O)nc12)n1ccnn1 (stereo unspecified) | No. protected/ No.dosed (Mus musculus [3]): 0; solubility [4]: < 1000 µg/mL
